Tested on: HEK-293T
Experiment: Multiplex assay against HEK293T
Format: toxicity, cell-based
Conditions: human
Procedure, shortened: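 Four dyes were applied at seeding to live cells: Hoechst33342, BioTracker Green Microtubule Cytoskeleton Dye, MitoTracker Red and Annexin V Alexa Fluor 680. Imaging after compound addition used a CQ1 microscope at 37°C and 5% CO2. CellPathfinder machine-learning gating then sorted cells into Hoechst high-intensity objects or normal cells, normal cells into healthy, pyknosed or fragmented nuclei, and pyknosed cells into mitotic or apoptotic, with tubulin, mitochondrial-mass and membrane-permeability phenotypes given as per cents of healthy-nucleus cells.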

[1] = 12 h, 1 µM, compound concentration 1 uM, replicate 1
[2] = 12 h, 1 µM, compound concentration 1 uM, replicate 2
[3] = 12 h, 10 µM, compound concentration 10 uM, replicate 1
[4] = 12 h, 10 µM, compound concentration 10 uM, replicate 2
[5] = 24 h, 1 µM, compound concentration 1 uM, replicate 1
[6] = 24 h, 1 µM, compound concentration 1 uM, replicate 2
[7] = 24 h, 10 µM, compound concentration 10 uM, replicate 1
[8] = 24 h, 10 µM, compound concentration 10 uM, replicate 2
[9] = 48 h, 1 µM, compound concentration 1 uM, replicate 1
[10] = 48 h, 1 µM, compound concentration 1 uM, replicate 2
[11] = 48 h, 10 µM, compound concentration 10 uM, replicate 1
[12] = 48 h, 10 µM, compound concentration 10 uM, replicate 2

CCCC(CCC)C(=O)O [VALPROIC ACID]
Population Apoptotic (%) [1]: 39%
Population Fragmented Nuclei (%) [1]: 6%
Population Healthy Nuclei (%) [1]: 81%
Population Hoechst High Intensity Objects (%) [1]: 6%
Population Membrane Permeable-Phenotype (%) [1]: 0%
Population Mitochondria Different-Phenotype (%) [1]: 29%
Population Mitotic Cells (%) [1]: 60%
Population Normal (%) [1]: 93%
Population Pyknosed Nuclei (%) [1]: 12%
Population Tubulin-Different-Phenotype (%) [1]: 20%
Total Cell Count [1]: 513
Population Apoptotic (%) [2]: 28%
Population Fragmented Nuclei (%) [2]: 5%
Population Healthy Nuclei (%) [2]: 79%
Population Hoechst High Intensity Objects (%) [2]: 5%
Population Mitochondria Different-Phenotype (%) [2]: 46%
Population Mitotic Cells (%) [2]: 71%
Population Normal (%) [2]: 94%
Population Pyknosed Nuclei (%) [2]: 15%
Population Tubulin-Different-Phenotype (%) [2]: 16%
Total Cell Count [2]: 367
Population Apoptotic (%) [3]: 34%
Population Fragmented Nuclei (%) [3]: 6%
Population Healthy Nuclei (%) [3]: 82%
Population Hoechst High Intensity Objects (%) [3]: 6%
Population Membrane Permeable-Phenotype (%) [3]: 0%
Population Mitochondria Different-Phenotype (%) [3]: 40%
Population Mitotic Cells (%) [3]: 66%
Population Normal (%) [3]: 93%
Population Pyknosed Nuclei (%) [3]: 11%
Population Tubulin-Different-Phenotype (%) [3]: 26%
Total Cell Count [3]: 455
Population Apoptotic (%) [4]: 44%
Population Fragmented Nuclei (%) [4]: 7%
Population Healthy Nuclei (%) [4]: 81%
Population Mitochondria Different-Phenotype (%) [4]: 49%
Population Mitotic Cells (%) [4]: 55%
Population Tubulin-Different-Phenotype (%) [4]: 20%
Total Cell Count [4]: 446
Population Apoptotic (%) [5]: 28%
Population Fragmented Nuclei (%) [5]: 8%
Population Healthy Nuclei (%) [5]: 78%
Population Hoechst High Intensity Objects (%) [5]: 4%
Population Membrane Permeable-Phenotype (%) [5]: 1%
Population Mitochondria Different-Phenotype (%) [5]: 22%
Population Mitotic Cells (%) [5]: 71%
Population Normal (%) [5]: 95%
Population Pyknosed Nuclei (%) [5]: 12%
Population Tubulin-Different-Phenotype (%) [5]: 16%
Total Cell Count [5]: 663
Population Apoptotic (%) [6]: 45%
Population Fragmented Nuclei (%) [6]: 6%
Population Healthy Nuclei (%) [6]: 83%
Population Membrane Permeable-Phenotype (%) [6]: 0%
Population Mitochondria Different-Phenotype (%) [6]: 26%
Population Mitotic Cells (%) [6]: 54%
Population Pyknosed Nuclei (%) [6]: 9%
Population Tubulin-Different-Phenotype (%) [6]: 10%
Total Cell Count [6]: 469
Population Apoptotic (%) [7]: 28%
Population Fragmented Nuclei (%) [7]: 9%
Population Healthy Nuclei (%) [7]: 81%
Population Hoechst High Intensity Objects (%) [7]: 4%
Population Membrane Permeable-Phenotype (%) [7]: 0%
Population Mitochondria Different-Phenotype (%) [7]: 16%
Population Mitotic Cells (%) [7]: 71%
Population Normal (%) [7]: 95%
Population Pyknosed Nuclei (%) [7]: 9%
Population Tubulin-Different-Phenotype (%) [7]: 15%
Total Cell Count [7]: 649
Population Apoptotic (%) [8]: 23%
Population Fragmented Nuclei (%) [8]: 8%
Population Healthy Nuclei (%) [8]: 86%
Population Hoechst High Intensity Objects (%) [8]: 3%
Population Mitochondria Different-Phenotype (%) [8]: 30%
Population Mitotic Cells (%) [8]: 76%
Population Normal (%) [8]: 96%
Population Pyknosed Nuclei (%) [8]: 5%
Population Tubulin-Different-Phenotype (%) [8]: 11%
Total Cell Count [8]: 593
Population Apoptotic (%) [9]: 19%
Population Fragmented Nuclei (%) [9]: 14%
Population Healthy Nuclei (%) [9]: 78%
Population Hoechst High Intensity Objects (%) [9]: 2%
Population Membrane Permeable-Phenotype (%) [9]: 3%
Population Mitochondria Different-Phenotype (%) [9]: 11%
Population Mitotic Cells (%) [9]: 80%
Population Normal (%) [9]: 97%
Population Pyknosed Nuclei (%) [9]: 6%
Population Tubulin-Different-Phenotype (%) [9]: 9%
Total Cell Count [9]: 1112
Population Apoptotic (%) [10]: 36%
Population Fragmented Nuclei (%) [10]: 10%
Population Healthy Nuclei (%) [10]: 81%
Population Hoechst High Intensity Objects (%) [10]: 3%
Population Membrane Permeable-Phenotype (%) [10]: 1%
Population Mitochondria Different-Phenotype (%) [10]: 17%
Population Mitotic Cells (%) [10]: 63%
Population Normal (%) [10]: 96%
Population Pyknosed Nuclei (%) [10]: 8%
Population Tubulin-Different-Phenotype (%) [10]: 10%
Total Cell Count [10]: 700
Population Apoptotic (%) [11]: 21%
Population Fragmented Nuclei (%) [11]: 15%
Population Healthy Nuclei (%) [11]: 79%
Population Hoechst High Intensity Objects (%) [11]: 3%
Population Membrane Permeable-Phenotype (%) [11]: 1%
Population Mitochondria Different-Phenotype (%) [11]: 11%
Population Mitotic Cells (%) [11]: 78%
Population Normal (%) [11]: 96%
Population Pyknosed Nuclei (%) [11]: 5%
Population Tubulin-Different-Phenotype (%) [11]: 9%
Total Cell Count [11]: 1088
Population Apoptotic (%) [12]: 27%
Population Fragmented Nuclei (%) [12]: 13%
Population Healthy Nuclei (%) [12]: 82%
Population Hoechst High Intensity Objects (%) [12]: 1%
Population Membrane Permeable-Phenotype (%) [12]: 2%
Population Mitochondria Different-Phenotype (%) [12]: 12%
Population Mitotic Cells (%) [12]: 72%
Population Normal (%) [12]: 98%
Population Pyknosed Nuclei (%) [12]: 4%
Population Tubulin-Different-Phenotype (%) [12]: 6%
Total Cell Count [12]: 947

— ChEMBL document CHEMBL5058577, “EUbOPEN Chemogenomics Library 2 (Multiplex)” (2022)
